Measured values reported in ChEMBL document CHEMBL1811814, “Synthesis and evaluation of indole, pyrazole, chromone and pyrimidine based conjugates for tumor growth inhibitory activities--development of highly efficacious cytotoxic agents” (Eur J Med Chem, 2010).

How the values were obtained:
Assay type in all cases: functional
Set-up in all cases: scale not given: the % may be the effect or the level left
OVCAR-5 = assay: Growth inhibition of human OVCAR5 cells assessed tumor cell growth at 10^-5 M
Method in brief: (§1)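 NCI 60-human-tumor-cell-line panel screen. Each compound was tested at a single concentration of 10^-5 M, and percent growth of tumor cells was recorded for each cell line. Growth inhibition was expressed from these percent-growth values.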

OVCAR-8 = assay: Growth inhibition of human OVCAR8 cells assessed tumor cell growth at 10^-5 M; method in brief: as §1
HCC 2998 = assay: Growth inhibition of human HCC2998 cells assessed tumor cell growth at 10^-5 M; method in brief: as §1
SF-268 = assay: Growth inhibition of human SF268 cells assessed tumor cell growth at 10^-5 M; method in brief: as §1
[1] = Growth inhibition of human […] cells assessed tumor cell growth at 10^-5 M; method in brief: as §1
LOX IMVI = assay: Growth inhibition of human LOXIMVI cells assessed tumor cell growth at 10^-5 M; method in brief: as §1
CAKI-1 = assay: Growth inhibition of human Caki1 cells assessed tumor cell growth at 10^-5 M; method in brief: as §1
U-251 = assay: Growth inhibition of human U251 cells assessed tumor cell growth at 10^-5 M
Method in brief: (§2)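 Single-dose screen at 10^-5 M across the 60 human tumor cell line panel, run to NCI standards. The value is the percent growth of each cell line in the presence of compound. Compounds active at this dose moved on to five-concentration testing (10^-4 to 10^-8 M).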

SF-295 = assay: Growth inhibition of human SF295 cells assessed tumor cell growth at 10^-5 M; method in brief: as §1
K562 = assay: Growth inhibition of human K562 cells assessed tumor cell growth at 10^-5 M; method in brief: as §1
SK-MEL-2 = assay: Growth inhibition of human SK-MEL-2 cells assessed tumor cell growth at 10^-5 M; method in brief: as §1
HL-60(TB) = assay: Growth inhibition of human HL-60(TB) cells assessed tumor cell growth at 10^-5 M
Method in brief: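 HL-60(TB), part of the 60-line panel, tested at a single concentration of 10^-5 M. The read-out is percent tumor cell growth relative to untreated growth.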

SK-MEL-5 = assay: Growth inhibition of human SK-MEL-5 cells assessed tumor cell growth at 10^-5 M; method in brief: as §1
NCI-H23 = assay: Growth inhibition of human NCI-H23 cells assessed tumor cell growth at 10^-5 M; method in brief: as §1
CCRF-CEM = assay: Growth inhibition of human CCRF-CEM cells assessed tumor cell growth at 10^-5 M; method in brief: as §1
A498 = assay: Growth inhibition of human A498 cells assessed tumor cell growth at 10^-5 M; method in brief: as §1
MDA-MB-468 = assay: Growth inhibition of human MDA-MB-468 cells assessed tumor cell growth at 10^-5 M; method in brief: as §1
MDA-MB-231 = assay: Growth inhibition of human MDA-MB-231 cells assessed tumor cell growth at 10^-5 M; method in brief: as §1
ACHN = assay: Growth inhibition of human ACHN cells assessed tumor cell growth at 10^-5 M; method in brief: as §1
UACC-62 = assay: Growth inhibition of human UACC62 cells assessed tumor cell growth at 10^-5 M; method in brief: as §2
T47D = assay: Growth inhibition of human T47D cells assessed tumor cell growth at 10^-5 M; method in brief: as §2
OVCAR-3 = assay: Growth inhibition of human OVCAR3 cells assessed tumor cell growth at 10^-5 M; method in brief: as §1
M14 = assay: Growth inhibition of human M14 cells assessed tumor cell growth at 10^-5 M; method in brief: as §1
MOLT-4 = assay: Growth inhibition of human MOLT4 cells assessed tumor cell growth at 10^-5 M; method in brief: as §1
UACC-257 = assay: Growth inhibition of human UACC257 cells assessed tumor cell growth at 10^-5 M; method in brief: as §2
RXF 393 = assay: Growth inhibition of human RXF393 cells assessed tumor cell growth at 10^-5 M; method in brief: as §1
MCF7 = assay: Growth inhibition of human MCF7 cells assessed tumor cell growth at 10^-5 M; method in brief: as §1
786-0 = assay: Growth inhibition of human 786-0 cells assessed tumor cell growth at 10^-5 M; method in brief: as §1
COLO 205 = assay: Growth inhibition of human COLO205 cells assessed tumor cell growth at 10^-5 M; method in brief: as §1
EKVX = assay: Growth inhibition of human EKVX cells assessed tumor cell growth at 10^-5 M; method in brief: as §1
BT-549 = assay: Growth inhibition of human BT549 cells assessed tumor cell growth at 10^-5 M; method in brief: as §1
MDA-MB-435 = assay: Growth inhibition of human MDA-MB-435 cells assessed tumor cell growth at 10^-5 M; method in brief: as §1
NCI-H460 = assay: Growth inhibition of human NCI-H460 cells assessed tumor cell growth at 10^-5 M; method in brief: as §1
HCT-15 = assay: Growth inhibition of human HCT15 cells assessed tumor cell growth at 10^-5 M; method in brief: as §1
UO-31 = assay: Growth inhibition of human UO31 cells assessed tumor cell growth at 10^-5 M; method in brief: as §2
SNB-75 = assay: Growth inhibition of human SNB75 cells assessed tumor cell growth at 10^-5 M; method in brief: as §2
HCT-116 = assay: Growth inhibition of human HCT116 cells assessed tumor cell growth at 10^-5 M; method in brief: as §1
HT-29 = assay: Growth inhibition of human HT-29 cells assessed tumor cell growth at 10^-5 M; method in brief: as §1
HOP-92 = assay: Growth inhibition of human HOP92 cells assessed tumor cell growth at 10^-5 M; method in brief: as §1
NCI/ADR-RES = assay: Growth inhibition of human NCI/ADR-RES cells assessed tumor cell growth at 10^-5 M; method in brief: as §1
NCI-H322M = assay: Growth inhibition of human NCI-H322M cells assessed tumor cell growth at 10^-5 M; method in brief: as §1
SN12C = assay: Growth inhibition of human SN12C cells assessed tumor cell growth at 10^-5 M; method in brief: as §1
OVCAR-4 = assay: Growth inhibition of human OVCAR4 cells assessed tumor cell growth at 10^-5 M; method in brief: as §1
NCI-H226 = assay: Growth inhibition of human NCI-H226 cells assessed tumor cell growth at 10^-5 M; method in brief: as §1
HOP-62 = assay: Growth inhibition of human HOP62 cells assessed tumor cell growth at 10^-5 M; method in brief: as §1
SNB-19 = assay: Growth inhibition of human SNB19 cells assessed tumor cell growth at 10^-5 M; method in brief: as §2
KM12 = assay: Growth inhibition of human KM12 cells assessed tumor cell growth at 10^-5 M; method in brief: as §1
DU-145 = assay: Growth inhibition of human DU145 cells assessed tumor cell growth at 10^-5 M; method in brief: as §1
A549 = assay: Growth inhibition of human A549 cells assessed tumor cell growth at 10^-5 M; method in brief: as §1
SF-539 = assay: Growth inhibition of human SF539 cells assessed tumor cell growth at 10^-5 M; method in brief: as §1
SK-OV-3 = assay: Growth inhibition of human SKOV3 cells assessed tumor cell growth at 10^-5 M; method in brief: as §1
Malme-3M = assay: Growth inhibition of human MALME-3M cells assessed tumor cell growth at 10^-5 M; method in brief: as §1
TK-10 = assay: Growth inhibition of human TK10 cells assessed tumor cell growth at 10^-5 M; method in brief: as §2
IGROV-1 = assay: Growth inhibition of human IGROV1 cells assessed tumor cell growth at 10^-5 M; method in brief: as §1
SW-620 = assay: Growth inhibition of human SW620 cells assessed tumor cell growth at 10^-5 M; method in brief: as §2
PC-3 = assay: Growth inhibition of human PC3 cells assessed tumor cell growth at 10^-5 M; method in brief: as §1
NCI-H522 = assay: Growth inhibition of human NCI-H522 cells assessed tumor cell growth at 10^-5 M; method in brief: as §1
SK-MEL-28 = assay: Growth inhibition of human SK-MEL-28 cells assessed tumor cell growth at 10^-5 M; method in brief: as §1
[2] = Growth inhibition of human Hs 578T cells assessed tumor cell growth at 10^-5 M; method in brief: as §1

CC1=NN(c2cccc(Cl)c2)C(=O)/C1=C\c1c[nH]c2ccccc12
Activity (OVCAR-5): 98.5%
Activity (OVCAR-8): 107.69%
Activity (HCC 2998): 88.48%
Activity (SF-268): 107.91%
Activity [1]: 103.27%
Activity (LOX IMVI): 99.88%
Activity (CAKI-1): 155.88%
Activity (U-251): 103.49%
Activity (SF-295): 116.2%
Activity (K562): 128.85%
Activity (SK-MEL-2): 120.43%
Activity (HL-60(TB)): 124.41%
Activity (SK-MEL-5): 102.28%
Activity (NCI-H23): 117.91%
Activity (CCRF-CEM): 142.91%
Activity (A498): 100.75%
Activity (MDA-MB-468): 104.9%
Activity (MDA-MB-231): 72.74%
Activity (ACHN): 84.34%
Activity (UACC-62): 83.26%
Activity (T47D): 83.89%
Activity (OVCAR-3): 105.19%
Activity (M14): 99.91%
Activity (MOLT-4): 159.76%
Activity (UACC-257): 122.98%
Activity (RXF 393): 99.54%
Activity (MCF7): 76.22%
Activity (786-0): 98.46%
Activity (COLO 205): 122.84%
Activity (EKVX): 79.28%
Activity (BT-549): 117.3%
Activity (MDA-MB-435): 108.89%
Activity (NCI-H460): 109.9%
Activity (HCT-15): 103.61%
Activity (UO-31): 88.75%
Activity (SNB-75): 91.42%
Activity (HCT-116): 101.89%
Activity (HT-29): 114.3%
Activity (HOP-92): 72.8%
Activity (NCI/ADR-RES): 101.48%
Activity (NCI-H322M): 106.34%
Activity (SN12C): 200.78%
Activity (OVCAR-4): 104.32%
Activity (NCI-H226): 76.77%
Activity (HOP-62): 83.26%
Activity (SNB-19): 111.33%
Activity (KM12): 106.96%
Activity (DU-145): 121.25%
Activity (A549): 109.06%
Activity (SF-539): 100.44%
Activity (SK-OV-3): 99.61%
Activity (Malme-3M): 114.52%

C=CCn1cc(/C=C2\C(=O)N(c3c(Cl)cccc3Cl)c3ccccc32)c2ccccc21
Activity (OVCAR-5): 98.9%
Activity (OVCAR-8): 90.7%
Activity (HCC 2998): 92.3%
Activity (SF-268): 77.4%
Activity (TK-10): 100.4%
Activity [1]: 86.7%
Activity (LOX IMVI): 69.8%
Activity (CAKI-1): 60.9%
Activity (U-251): 63.1%
Activity (SF-295): 95.1%
Activity (K562): 53.6%
Activity (SK-MEL-2): 102.6%
Activity (HL-60(TB)): 93.4%
Activity (SK-MEL-5): 72.6%
Activity (NCI-H23): 83.7%
Activity (A498): 107.5%
Activity (MDA-MB-468): 93.3%
Activity (MDA-MB-231): 83.4%
Activity (ACHN): 80.5%
Activity (UACC-62): 68.7%
Activity (T47D): 63.9%
Activity (OVCAR-3): 88.2%
Activity (M14): 84.7%
Activity (MOLT-4): 71.8%
Activity (UACC-257): 116%
Activity (RXF 393): 93.3%
Activity (MCF7): 89.3%
Activity (786-0): 86.2%
Activity (COLO 205): 111.6%
Activity (EKVX): 80.5%
Activity (BT-549): 127.4%
Activity (MDA-MB-435): 100.8%
Activity (NCI-H460): 64.8%
Activity (HCT-15): 48.8%
Activity (UO-31): 56.7%
Activity (SNB-75): 71.5%
Activity (HCT-116): 44.8%
Activity (HT-29): 85.4%
Activity (HOP-92): 72.1%
Activity (IGROV-1): 66.4%
Activity (SW-620): 86.9%
Activity (NCI/ADR-RES): 84.6%
Activity (NCI-H322M): 96.2%
Activity (SN12C): 94.9%
Activity (OVCAR-4): 79.1%
Activity (PC-3): 58.2%
Activity (NCI-H226): 87%
Activity (HOP-62): 78.4%
Activity (SNB-19): 97.4%
Activity (KM12): 83.7%
Activity (NCI-H522): 88.3%
Activity (DU-145): 101.7%
Activity (A549): 95.2%
Activity (SF-539): 92.2%
Activity (SK-OV-3): 98.2%
Activity (Malme-3M): 96.3%
Activity (SK-MEL-28): 109.8%
Activity [2]: 86.4%
